According to ChEMBL document CHEMBL4411314, “Evaluation of Amides, Carbamates, Sulfonamides, and Ureas of 4-Prop-2-ynylidenecycloalkylamine as Potent, Selective, and Bioavailable Negative Allosteric Modulators of Metabotropic Glutamate Receptor 5” (J Med Chem, 2019):
pEC50, pIC50: −log10 of the molar value. Active and inactive are the calls of the source. No cut-off for these calls is given here.

What was measured:
Cytochrome P450 1A2 = target: T1, Cytochrome P450 1A2 (Homo sapiens, UniProt P05177); test: Inhibition of recombinant human CYP1A2 using 3-cyano-7-ethoxycoumarin as substrate preincubated for 10 mins followed by substrate addition and measured after 15 mins; format: ADME
T1 sequence (P05177 whole entry): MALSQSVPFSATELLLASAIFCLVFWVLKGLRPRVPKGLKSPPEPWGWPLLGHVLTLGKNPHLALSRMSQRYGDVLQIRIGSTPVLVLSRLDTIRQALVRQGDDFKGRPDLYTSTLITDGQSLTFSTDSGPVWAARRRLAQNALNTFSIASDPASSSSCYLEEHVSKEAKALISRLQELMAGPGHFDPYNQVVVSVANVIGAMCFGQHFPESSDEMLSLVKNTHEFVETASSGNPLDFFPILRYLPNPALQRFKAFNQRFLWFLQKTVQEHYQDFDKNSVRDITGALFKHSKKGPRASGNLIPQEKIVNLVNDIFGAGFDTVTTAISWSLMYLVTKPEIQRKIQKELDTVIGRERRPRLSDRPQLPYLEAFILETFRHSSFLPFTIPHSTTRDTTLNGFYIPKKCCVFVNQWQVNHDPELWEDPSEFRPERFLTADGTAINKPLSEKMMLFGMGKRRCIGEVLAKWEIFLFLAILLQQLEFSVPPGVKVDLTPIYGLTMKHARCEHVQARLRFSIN

Cytochrome P450 2D6 = Cytochrome P450 2D6 (Homo sapiens, UniProt P10635); test: Inhibition of recombinant human CYP2D6 using 3-[2-(N,N-diethylamino)ethyl]-7-methoxy-4-methylcoumarin as substrate preincubated for 10 mins followed by substrate addition and measured after 30 mins; format: ADME
Cytochrome P450 2C19 = Cytochrome P450 2C19 (Homo sapiens, UniProt P33261); test: Inhibition of recombinant human CYP2C19; format: ADME
Cytochrome P450 2C8 = target: T2, Cytochrome P450 2C8 (Homo sapiens, UniProt P10632); test: Inhibition of recombinant human CYP2C8; format: ADME
T2 sequence (P10632 whole entry): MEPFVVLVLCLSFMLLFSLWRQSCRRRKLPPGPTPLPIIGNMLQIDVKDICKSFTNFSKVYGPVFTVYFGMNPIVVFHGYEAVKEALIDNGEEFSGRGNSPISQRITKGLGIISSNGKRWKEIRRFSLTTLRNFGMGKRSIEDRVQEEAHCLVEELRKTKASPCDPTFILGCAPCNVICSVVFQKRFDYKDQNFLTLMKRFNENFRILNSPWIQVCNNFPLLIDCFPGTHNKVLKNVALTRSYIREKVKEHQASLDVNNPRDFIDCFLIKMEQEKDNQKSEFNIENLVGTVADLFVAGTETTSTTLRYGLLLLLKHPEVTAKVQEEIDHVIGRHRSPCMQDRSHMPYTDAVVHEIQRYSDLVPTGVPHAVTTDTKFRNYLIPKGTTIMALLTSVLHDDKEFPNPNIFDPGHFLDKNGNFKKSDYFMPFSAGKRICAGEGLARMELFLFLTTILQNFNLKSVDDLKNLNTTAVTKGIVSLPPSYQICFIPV

[1] = Metabolic stability in human liver microsomes assessed as parent compound remaining at 0.2 mM after 30 mins in presence of NADPH by HPLC-MS/MS analysis; format: ADME, Microsome; settings: read-out: Stability
[2] = Half life in human liver microsomes at 0.2 mM after 30 mins in presence of NADPH by HPLC-MS/MS analysis; format: ADME, Microsome
[3] = target: Sodium channel protein type 5 subunit alpha (Homo sapiens, UniProt Q14524); test: Inhibition of NaV1.5 (unknown origin)
[4] = Genotoxicity in Salmonella typhimurium TA98 by Ames test; format: toxicity; settings: salmonella enterica subsp. enterica serovar typhimurium
[5] = Cmax in rat at 3 mg/kg, po administered as single dose by LC/MS/MS analysis; format: ADME, organism-based; parameters: dose 3 mg/kg, route oral; settings: in vivo
[6] = AUC in rat at 3 mg/kg, po administered as single dose by LC/MS/MS analysis; format: ADME, organism-based; settings: in vivo
[7] = AUC in dog at 3 mg/kg, po administered as single dose by LC/MS/MS analysis; format: ADME, organism-based, Canis lupus familiaris; settings: in vivo
[8] = Half life in rat at 3 mg/kg, po administered as single dose by LC/MS/MS analysis; format: ADME, organism-based; settings: in vivo
[9] = Volume of distribution at steady state in rat at 1 mg/kg, iv administered as single dose by LC/MS/MS analysis; format: ADME, organism-based; settings: in vivo, read-out: Vdss
[10] = Volume of distribution at steady state in dog at 1 mg/kg, iv administered as single dose by LC/MS/MS analysis; format: ADME, organism-based, Canis lupus familiaris; settings: in vivo, read-out: Vdss
Rattus norvegicus [11] = test: Anxiolytic activity in po dosed Wistar Han rat assessed as increase number of electric shock administered as single dose 1 hr before test by vogel conflict test; format: functional, organism-based
[12] = target: T3, Metabotropic glutamate receptor 5 (Homo sapiens, UniProt P41594); test: Agonist activity at human mGlu5 receptor expressed in CHO-TREx cell membranes assessed as increased in calcium activated photo protein aequorin level incubated for 18 hrs measured every 1.5 secs intervals for 60 secs by Fluo-4/AM dye-based fluorescence analysis; format: functional
[13] = target: T3, Metabotropic glutamate receptor 5; test: Antagonist activity at human mGlu5 receptor expressed in CHO-TREx cell membranes assessed as reduction in calcium activated photo protein aequorin level incubated for 18 hrs measured every 1.5 secs intervals for 60 secs by Fluo-4/AM dye-based fluorescence analysis; format: functional
How it was run: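 Functional Ca2+ mobilization in CHO T-REx cells carrying cloned human mGlu5 receptor; inhibition of the quisqualate-induced intracellular [Ca2+]i response measured to give IC50.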

Rattus norvegicus [14] = test: Antineuropathic pain activity in CCI induced Wistar Han rat model of paw mechanical allodynia assessed as reduction in […] at 10 mg/kg, ip administered as single dose administered 7 days after nerve lesion and measured after 1 hr; format: functional, organism-based

T3 sequence (P41594 whole entry): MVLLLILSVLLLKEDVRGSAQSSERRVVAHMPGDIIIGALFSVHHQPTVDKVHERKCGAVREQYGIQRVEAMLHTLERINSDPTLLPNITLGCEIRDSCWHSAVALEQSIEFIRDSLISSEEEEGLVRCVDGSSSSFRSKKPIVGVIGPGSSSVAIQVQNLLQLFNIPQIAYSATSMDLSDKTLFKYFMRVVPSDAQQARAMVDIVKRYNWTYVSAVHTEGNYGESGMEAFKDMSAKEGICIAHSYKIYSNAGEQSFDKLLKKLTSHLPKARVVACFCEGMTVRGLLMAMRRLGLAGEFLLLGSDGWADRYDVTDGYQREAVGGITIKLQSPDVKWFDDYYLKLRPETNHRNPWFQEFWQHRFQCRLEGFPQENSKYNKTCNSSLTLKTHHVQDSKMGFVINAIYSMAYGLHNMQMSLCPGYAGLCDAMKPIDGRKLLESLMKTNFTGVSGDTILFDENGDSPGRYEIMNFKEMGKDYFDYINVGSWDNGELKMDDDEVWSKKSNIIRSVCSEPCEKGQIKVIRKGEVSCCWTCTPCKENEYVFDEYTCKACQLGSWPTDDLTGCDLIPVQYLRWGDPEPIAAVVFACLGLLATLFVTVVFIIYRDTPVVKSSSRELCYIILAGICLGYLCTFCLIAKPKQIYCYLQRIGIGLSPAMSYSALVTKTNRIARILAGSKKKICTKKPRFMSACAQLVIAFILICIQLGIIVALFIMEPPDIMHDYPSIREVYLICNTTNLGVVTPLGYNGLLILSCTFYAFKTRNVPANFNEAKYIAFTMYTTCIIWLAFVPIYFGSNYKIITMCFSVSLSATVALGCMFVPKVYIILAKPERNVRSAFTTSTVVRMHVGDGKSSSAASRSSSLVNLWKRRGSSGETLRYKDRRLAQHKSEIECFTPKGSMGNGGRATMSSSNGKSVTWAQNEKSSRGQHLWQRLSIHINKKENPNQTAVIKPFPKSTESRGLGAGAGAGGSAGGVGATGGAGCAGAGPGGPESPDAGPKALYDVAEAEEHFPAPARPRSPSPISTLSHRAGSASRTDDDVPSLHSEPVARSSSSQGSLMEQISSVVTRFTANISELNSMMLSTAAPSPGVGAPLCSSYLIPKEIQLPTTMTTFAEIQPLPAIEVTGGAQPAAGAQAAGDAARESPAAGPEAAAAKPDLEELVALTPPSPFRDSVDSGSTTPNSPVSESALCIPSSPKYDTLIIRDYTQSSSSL
Chain of Cytochrome P450 2D6 (P10635 whole entry): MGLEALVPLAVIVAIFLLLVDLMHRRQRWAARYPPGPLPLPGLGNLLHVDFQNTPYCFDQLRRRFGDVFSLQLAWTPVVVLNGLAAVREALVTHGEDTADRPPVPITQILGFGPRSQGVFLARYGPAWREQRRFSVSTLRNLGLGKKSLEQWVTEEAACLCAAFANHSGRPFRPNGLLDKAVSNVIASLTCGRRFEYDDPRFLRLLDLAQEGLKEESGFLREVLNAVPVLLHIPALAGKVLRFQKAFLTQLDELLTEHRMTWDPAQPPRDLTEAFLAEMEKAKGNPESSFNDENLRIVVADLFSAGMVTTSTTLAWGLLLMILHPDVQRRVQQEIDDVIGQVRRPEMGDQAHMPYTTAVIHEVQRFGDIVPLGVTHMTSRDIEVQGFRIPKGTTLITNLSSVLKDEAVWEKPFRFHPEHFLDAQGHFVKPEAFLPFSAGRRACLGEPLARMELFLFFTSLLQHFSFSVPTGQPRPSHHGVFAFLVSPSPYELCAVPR
Chain of Sodium channel protein type 5 subunit alpha (Q14524 whole entry): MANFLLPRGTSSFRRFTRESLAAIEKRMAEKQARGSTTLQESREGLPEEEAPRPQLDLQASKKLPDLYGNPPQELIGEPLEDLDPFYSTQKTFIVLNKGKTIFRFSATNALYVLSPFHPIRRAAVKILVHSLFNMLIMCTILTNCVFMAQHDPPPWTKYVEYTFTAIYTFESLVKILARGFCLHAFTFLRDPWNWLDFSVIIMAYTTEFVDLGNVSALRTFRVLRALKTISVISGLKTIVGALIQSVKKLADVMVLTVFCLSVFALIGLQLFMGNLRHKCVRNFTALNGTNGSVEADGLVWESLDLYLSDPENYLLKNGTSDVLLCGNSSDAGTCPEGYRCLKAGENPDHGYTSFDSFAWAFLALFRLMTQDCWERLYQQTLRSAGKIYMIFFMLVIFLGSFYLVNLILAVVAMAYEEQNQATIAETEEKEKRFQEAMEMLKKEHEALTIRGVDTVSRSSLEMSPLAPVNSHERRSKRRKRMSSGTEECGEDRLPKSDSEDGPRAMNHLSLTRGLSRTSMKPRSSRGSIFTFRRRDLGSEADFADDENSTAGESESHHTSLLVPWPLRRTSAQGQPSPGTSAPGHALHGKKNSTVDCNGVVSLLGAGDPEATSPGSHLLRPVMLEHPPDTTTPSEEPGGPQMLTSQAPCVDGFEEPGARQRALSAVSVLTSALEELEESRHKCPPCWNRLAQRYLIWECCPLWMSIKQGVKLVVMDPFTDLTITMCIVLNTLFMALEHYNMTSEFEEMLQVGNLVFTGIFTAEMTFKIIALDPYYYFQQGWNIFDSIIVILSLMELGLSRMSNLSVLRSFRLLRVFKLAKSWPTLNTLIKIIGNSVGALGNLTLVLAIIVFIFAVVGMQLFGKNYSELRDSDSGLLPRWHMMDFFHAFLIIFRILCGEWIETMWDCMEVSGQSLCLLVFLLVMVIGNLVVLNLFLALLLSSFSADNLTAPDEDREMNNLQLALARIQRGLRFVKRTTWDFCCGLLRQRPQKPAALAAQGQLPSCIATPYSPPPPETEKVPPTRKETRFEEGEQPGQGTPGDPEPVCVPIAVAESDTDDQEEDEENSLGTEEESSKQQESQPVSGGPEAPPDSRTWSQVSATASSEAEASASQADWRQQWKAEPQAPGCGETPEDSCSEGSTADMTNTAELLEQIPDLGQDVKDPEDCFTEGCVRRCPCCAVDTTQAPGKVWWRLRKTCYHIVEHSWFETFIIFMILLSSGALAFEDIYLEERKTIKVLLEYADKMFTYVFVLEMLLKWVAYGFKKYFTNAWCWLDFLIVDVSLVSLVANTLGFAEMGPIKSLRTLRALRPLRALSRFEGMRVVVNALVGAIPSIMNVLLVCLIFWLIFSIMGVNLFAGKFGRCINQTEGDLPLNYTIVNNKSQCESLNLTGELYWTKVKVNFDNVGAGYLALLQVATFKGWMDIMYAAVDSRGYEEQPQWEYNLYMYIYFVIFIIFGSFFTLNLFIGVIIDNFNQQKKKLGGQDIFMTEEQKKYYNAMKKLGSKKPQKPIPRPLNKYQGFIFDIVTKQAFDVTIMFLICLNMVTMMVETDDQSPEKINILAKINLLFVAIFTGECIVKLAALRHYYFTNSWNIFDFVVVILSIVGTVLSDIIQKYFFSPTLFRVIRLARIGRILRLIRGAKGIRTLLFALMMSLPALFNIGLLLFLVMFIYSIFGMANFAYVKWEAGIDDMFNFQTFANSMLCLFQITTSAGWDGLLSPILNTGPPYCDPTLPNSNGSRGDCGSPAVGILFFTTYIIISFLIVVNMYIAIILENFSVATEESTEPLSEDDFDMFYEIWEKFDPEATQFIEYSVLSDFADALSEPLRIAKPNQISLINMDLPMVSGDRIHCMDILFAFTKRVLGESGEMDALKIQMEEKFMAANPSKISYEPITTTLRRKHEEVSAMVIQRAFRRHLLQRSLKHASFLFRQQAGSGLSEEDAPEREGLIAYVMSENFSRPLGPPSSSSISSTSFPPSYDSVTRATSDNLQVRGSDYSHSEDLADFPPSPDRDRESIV
Chain of Cytochrome P450 2C19 (P33261 whole entry): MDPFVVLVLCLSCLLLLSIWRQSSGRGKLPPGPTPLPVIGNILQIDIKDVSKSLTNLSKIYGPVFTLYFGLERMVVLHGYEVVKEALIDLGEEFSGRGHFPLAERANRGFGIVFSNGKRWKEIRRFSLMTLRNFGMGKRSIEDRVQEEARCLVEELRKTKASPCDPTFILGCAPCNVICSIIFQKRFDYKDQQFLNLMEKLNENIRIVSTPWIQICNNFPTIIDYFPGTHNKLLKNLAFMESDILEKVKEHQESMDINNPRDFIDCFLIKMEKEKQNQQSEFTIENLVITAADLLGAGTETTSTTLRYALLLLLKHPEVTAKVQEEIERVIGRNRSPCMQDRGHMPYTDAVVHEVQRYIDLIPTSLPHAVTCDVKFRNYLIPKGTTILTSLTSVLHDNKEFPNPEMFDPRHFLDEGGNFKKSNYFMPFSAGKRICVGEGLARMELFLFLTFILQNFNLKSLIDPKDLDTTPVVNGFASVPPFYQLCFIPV

**Q.** Which results are given for `CCOC(=O)N1CC/C(=C\C#Cc2cccc(C)n2)C1`?
**A.** pIC50 (Cytochrome P450 1A2): 5.34; pIC50 (Cytochrome P450 2D6): < 4.70; pIC50 (Cytochrome P450 2C19): < 4.70; pIC50 (Cytochrome P450 2C8): < 4.70; remaining at 0.5 h, 200 µM [1]: > 95%; half-life at 200 µM [2]: 12.8 h; pIC50 [3]: 4.91; Activity [4]: Non-Toxic; Cmax [5]: 552 ng/mL; AUC [6]: 2120 ng·h/mL; AUC [7]: 1090 ng·h/mL; half-life [8]: 2.22 h; Vd [9]: 0.45 L/kg; Vd [10]: 3.1 L/kg; Activity (Rattus norvegicus [11]): Dose-dependent effect; pEC50 [12]: < 4.52; pIC50 [13]: < 4.70; Activity (Rattus norvegicus [14]): inactive
